Legend:
[1] = system: Kluyveromyces marxianus; experiment: Antifungal activity against Kluyveromyces fragilis NRRL 2415 at 100 ug after 72 hrs by agar disk diffusion assay; type: functional, organism-based
In short: (§1)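 Yeasts were pre-grown in Malt Extract Broth for 48 h. Sterile 6 mm discs loaded with compound solutions freshly made in DMSO were placed on inoculated agar and incubated at 25 °C for 72 h. The medium was supplemented with DMSO as a solvent control, and an appropriate reference antifungal disc was added to each plate.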

[2] = system: Rhodotorula mucilaginosa; experiment: Antifungal activity against Rhodotorula rubra DSM 70403 at 100 ug after 72 hrs by agar disk diffusion assay; type: functional, organism-based; in short: as §1
[3] = system: Hanseniaspora guilliermondii; experiment: Antifungal activity against Hanseniaspora guilliermondii DSM 3432 at 100 ug after 72 hrs by agar disk diffusion assay; type: functional, organism-based; in short: as §1
[4] = system: Debaryomyces hansenii; experiment: Antifungal activity against Debaryomyces hansenii DSM 70238 at 100 ug after 72 hrs by agar disk diffusion assay; type: functional, organism-based; in short: as §1
[5] = system: Kluyveromyces marxianus; experiment: Antifungal activity against Kluyveromyces fragilis NRRL 2415 after 24 hrs by broth micro dilution method; type: functional
In short: (§2)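 Broth microdilution was run in cation-adjusted Mueller Hinton Broth. Compounds were dissolved in DMSO at 2 mg mL^-1 and serially diluted two-fold. Yeast precultures were grown in Malt Extract Broth for 48 h. The final inoculum was about 10⁶ cfu mL^-1, and plates were incubated at 37 °C for 24 h. The MIC was read from this series.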

[6] = system: Rhodotorula mucilaginosa; experiment: Antifungal activity against Rhodotorula rubra DSM 70403 after 24 hrs by broth micro dilution method; type: functional; in short: as §2
[7] = system: Candida albicans; experiment: Antifungal activity against Candida albicans ATCC 10231 after 24 hrs by broth micro dilution method; type: functional; in short: as §2
[8] = system: Hanseniaspora guilliermondii; experiment: Antifungal activity against Hanseniaspora guilliermondii DSM 3432 after 24 hrs by broth micro dilution method; type: functional; in short: as §2
[9] = system: Debaryomyces hansenii; experiment: Antifungal activity against Debaryomyces hansenii DSM 70238 after 24 hrs by broth micro dilution method; type: functional; in short: as §2
[10] = system: Micrococcus luteus; experiment: Antibacterial activity against Micrococcus luteus La 2971 at 5 ug after 24 hrs by agar disk diffusion assay; type: functional; details: La 2971, 24 h, read-out: IZ
In short: (§3)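 Disk diffusion with sterile 6 mm discs loaded with DMSO solutions of the test agents and placed on inoculated agar. Bacteria were pre-grown in Nutrient Broth at 30 °C for 24 h, and plates were incubated at 35 °C for 24 h. Each plate carried a reference antibiotic disc matched to the organism, and a DMSO-only solvent control was run.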

[11] = system: Proteus vulgaris; experiment: Antibacterial activity against Proteus vulgaris ATCC 8427 at 5 ug after 24 hrs by agar disk diffusion assay; type: functional; details: ATCC 8427, 24 h, read-out: IZ; in short: as §3
[12] = system: Mycolicibacterium smegmatis; experiment: Antibacterial activity against Mycobacterium smegmatis CCM 2067 at 5 ug after 24 hrs by agar disk diffusion assay; type: functional; details: CCM 2067, 24 h, read-out: IZ; in short: as §3
[13] = system: Listeria monocytogenes; experiment: Antibacterial activity against Listeria monocytogenes ATCC 15313 at 5 ug after 24 hrs by agar disk diffusion assay; type: functional; details: ATCC 15313, 24 h, read-out: IZ; in short: as §3
[14] = system: Pseudomonas aeruginosa; experiment: Antibacterial activity against Pseudomonas aeruginosa ATCC 27853 at 5 ug after 24 hrs by agar disk diffusion assay; type: functional; details: ATCC 27853, 24 h, read-out: IZ; in short: as §3
[15] = system: Escherichia coli; experiment: Antibacterial activity against Escherichia coli ATCC 11230 at 5 ug after 24 hrs by agar disk diffusion assay; type: functional; details: ATCC 11230, 24 h, read-out: IZ; in short: as §3
[16] = system: Staphylococcus aureus; experiment: Antibacterial activity against Staphylococcus aureus ATCC 6538 at 5 ug after 24 hrs by agar disk diffusion assay; type: functional; details: ATCC 6538, 24 h, read-out: IZ
In short: (§4)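 Sterile 6 mm paper discs were loaded with ligand solution freshly prepared in DMSO and placed on inoculated agar. The inoculum came from broth cultures: bacteria in Nutrient Broth at 30 °C for 24 h, yeasts in Malt Extract Broth for 48 h. Plates were incubated at 35 °C for 24 h (bacteria) or 25 °C for 72 h (yeasts). A DMSO solvent control and a reference antibiotic disc were included on each plate.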

[17] = system: Klebsiella pneumoniae; experiment: Antibacterial activity against Klebsiella pneumoniae UC57 at 5 ug after 24 hrs by agar disk diffusion assay; type: functional; details: UC57, 24 h, read-out: IZ; in short: as §3
[18] = system: Bacillus cereus; experiment: Antibacterial activity against Bacillus cereus ATCC 7064 at 5 ug after 24 hrs by agar disk diffusion assay; type: functional; details: ATCC 7064, 24 h, read-out: IZ; in short: as §3
[19] = system: Kluyveromyces marxianus; experiment: Antifungal activity against Kluyveromyces fragilis NRRL 2415 at 10 ug after 72 hrs by agar disk diffusion assay; type: functional; details: NRRL 2415, 72 h, read-out: IZ; in short: as §4
[20] = system: Rhodotorula mucilaginosa; experiment: Antifungal activity against Rhodotorula rubra DSM 70403 at 10 ug after 72 hrs by agar disk diffusion assay; type: functional; details: DSM 70403, 72 h, read-out: IZ; in short: as §4
[21] = system: Candida albicans; experiment: Antifungal activity against Candida albicans ATCC 10231 at 10 ug after 72 hrs by agar disk diffusion assay; type: functional; details: ATCC 10231, 72 h, read-out: IZ; in short: as §4
[22] = system: Hanseniaspora guilliermondii; experiment: Antifungal activity against Hanseniaspora guilliermondii DSM 3432 at 10 ug after 72 hrs by agar disk diffusion assay; type: functional; details: DSM 3432, 72 h, read-out: IZ; in short: as §4
[23] = system: Debaryomyces hansenii; experiment: Antifungal activity against Debaryomyces hansenii DSM 70238 at 10 ug after 72 hrs by agar disk diffusion assay; type: functional; details: DSM 70238, 72 h, read-out: IZ; in short: as §4
[24] = system: Escherichia coli; experiment: Antibacterial activity against Escherichia coli ATCC 11230 at 30 ug after 24 hrs by agar disk diffusion assay; type: functional; details: ATCC 11230, 24 h, read-out: IZ
In short: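 Bacteria pre-grown in Nutrient Broth at 30 °C for 24 h. Sterile 6 mm discs loaded with compound solutions freshly made in DMSO were placed on inoculated agar and incubated at 35 °C for 24 h. The medium was supplemented with DMSO as a solvent control, and an appropriate reference antibiotic disc was added to each plate.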

[25] = system: Staphylococcus aureus; experiment: Antibacterial activity against Staphylococcus aureus ATCC 6538 at 30 ug after 24 hrs by agar disk diffusion assay; type: functional; details: ATCC 6538, 24 h, read-out: IZ; in short: as §4
[26] = system: Klebsiella pneumoniae; experiment: Antibacterial activity against Klebsiella pneumoniae UC57 at 30 ug after 24 hrs by agar disk diffusion assay; type: functional; details: UC57, 24 h, read-out: IZ; in short: as §3
[27] = system: Bacillus cereus; experiment: Antibacterial activity against Bacillus cereus ATCC 7064 at 30 ug after 24 hrs by agar disk diffusion assay; type: functional; details: ATCC 7064, 24 h, read-out: IZ; in short: as §3
[28] = system: Micrococcus luteus; experiment: Antibacterial activity against Micrococcus luteus La 2971 at 30 ug after 24 hrs by agar disk diffusion assay; type: functional; details: La 2971, 24 h, read-out: IZ; in short: as §3
[29] = system: Proteus vulgaris; experiment: Antibacterial activity against Proteus vulgaris ATCC 8427 at 30 ug after 24 hrs by agar disk diffusion assay; type: functional; details: ATCC 8427, 24 h, read-out: IZ; in short: as §3
[30] = system: Mycolicibacterium smegmatis; experiment: Antibacterial activity against Mycobacterium smegmatis CCM 2067 at 30 ug after 24 hrs by agar disk diffusion assay; type: functional; details: CCM 2067, 24 h, read-out: IZ; in short: as §3
[31] = system: Listeria monocytogenes; experiment: Antibacterial activity against Listeria monocytogenes ATCC 15313 at 30 ug after 24 hrs by agar disk diffusion assay; type: functional; details: ATCC 15313, 24 h, read-out: IZ; in short: as §3
[32] = system: Pseudomonas aeruginosa; experiment: Antibacterial activity against Pseudomonas aeruginosa ATCC 27853 at 30 ug after 24 hrs by agar disk diffusion assay; type: functional; details: ATCC 27853, 24 h, read-out: IZ; in short: as §3
[33] = system: Kluyveromyces marxianus; experiment: Antifungal activity against Kluyveromyces fragilis NRRL 2415 at 20 ug after 72 hrs by agar disk diffusion assay; type: functional; details: NRRL 2415, 72 h, read-out: IZ; in short: as §1
[34] = system: Rhodotorula mucilaginosa; experiment: Antifungal activity against Rhodotorula rubra DSM 70403 at 20 ug after 72 hrs by agar disk diffusion assay; type: functional; details: DSM 70403, 72 h, read-out: IZ; in short: as §1
[35] = system: Candida albicans; experiment: Antifungal activity against Candida albicans ATCC 10231 at 20 ug after 72 hrs by agar disk diffusion assay; type: functional; details: ATCC 10231, 72 h, read-out: IZ; in short: as §1
[36] = system: Hanseniaspora guilliermondii; experiment: Antifungal activity against Hanseniaspora guilliermondii DSM 3432 at 20 ug after 72 hrs by agar disk diffusion assay; type: functional; details: DSM 3432, 72 h, read-out: IZ; in short: as §1
[37] = system: Debaryomyces hansenii; experiment: Antifungal activity against Debaryomyces hansenii DSM 70238 at 20 ug after 72 hrs by agar disk diffusion assay; type: functional; details: DSM 70238, 72 h, read-out: IZ; in short: as §1

## NYSTATIN
[1]
  inhibition zone (IZ): 20 mm
[2]
  inhibition zone (IZ): 18 mm
[3]
  inhibition zone (IZ): 21 mm
[4]
  inhibition zone (IZ): 16 mm
[5]
  MIC: 6.25 µg/mL
[6]
  MIC: 6.25 µg/mL
[7]
  MIC: 3.12 µg/mL
[8]
  MIC: 3.12 µg/mL
[9]
  MIC: 12.5 µg/mL

## CC1COc2c(N3CCN(C)CC3)c(F)cc3c(=O)c(C(=O)O)cn1c23 (configuration not stated) [OFLOXACIN]
[10]
  zone of inhibition at 5 µg/disc: 28 mm
[11]
  zone of inhibition at 5 µg/disc: 30 mm
[12]
  zone of inhibition at 5 µg/disc: 32 mm
[13]
  zone of inhibition at 5 µg/disc: 30 mm
[14]
  zone of inhibition at 5 µg/disc: 28 mm
[15]
  zone of inhibition at 5 µg/disc: 30 mm
[16]
  zone of inhibition at 5 µg/disc: 24 mm
[17]
  zone of inhibition at 5 µg/disc: 28 mm
[18]
  zone of inhibition at 5 µg/disc: 44 mm

## Clc1ccccc1C(c1ccccc1)(c1ccccc1)n1ccnc1 [CLOTRIMAZOLE]
[19]
  zone of inhibition at 10 µg/disc: 15 mm
[20]
  zone of inhibition at 10 µg/disc: 18 mm
[21]
  zone of inhibition at 10 µg/disc: 16 mm
[22]
  zone of inhibition at 10 µg/disc: 22 mm
[23]
  zone of inhibition at 10 µg/disc: 18 mm

## CO/N=C(\C(=O)N[C@@H]1C(=O)N2C(C(=O)O)=C(COC(C)=O)CS[C@H]12)c1csc(N)n1 [CEFOTAXIME]
[24]
  zone of inhibition at 30 µg/disc: 10 mm
[25]
  zone of inhibition at 30 µg/disc: 12 mm
[26]
  zone of inhibition at 30 µg/disc: 13 mm
[27]
  zone of inhibition at 30 µg/disc: 54 mm
[28]
  zone of inhibition at 30 µg/disc: 18 mm
[29]
  zone of inhibition at 30 µg/disc: 14 mm
[30]
  zone of inhibition at 30 µg/disc: 11 mm
[31]
  zone of inhibition at 30 µg/disc: 16 mm
[32]
  zone of inhibition at 30 µg/disc: 32 mm

## CC(=O)N1CCN(c2ccc(OCC3COC(Cn4ccnc4)(c4ccc(Cl)cc4Cl)O3)cc2)CC1 (configuration not stated) [KETOCONAZOLE]
[33]
  zone of inhibition at 20 µg/disc: 21 mm
[34]
  zone of inhibition at 20 µg/disc: 16 mm
[35]
  zone of inhibition at 20 µg/disc: 22 mm
[36]
  zone of inhibition at 20 µg/disc: 24 mm
[37]
  zone of inhibition at 20 µg/disc: 14 mm
